We go through 14 compounds from PubChem BioAssay.

Active and inactive are the calls of the source.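 Rule for the calls, unless noted: active = viability loss from added drug above about 55%, and viability with drug at most 40%, in both replicates (limit read from the data, passing the limit was not always enough); inconclusive = both conditions met in only one replicate; inactive = neither replicate meets both conditions.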

Assay [1] can be described thus: reducers of endogenous Her2 protein level, primary screen, SKBR3 breast tumor cells, AlphaScreen, ATP viability (AID 461;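 active = Her2 level under about 52% in both replicate screens, with viability over 70% of control, limit read from the data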;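 for Her2 level: lower value means less Her2 protein in the cells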;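 for viability: percent of carrier control wells set as 100% viability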). To be noted: 18-24 h, measured here: SKBR3 viability, ATP luminescence, at 10 µM.
Assay [2] addresses Receptor tyrosine-protein kinase erbB-2 (Homo sapiens) (UniProt P04626). Described as above. The conditions noted are these: 18-24 h, at 10 µM, stronger effect = lower value.
Assay [3] in a line: SK-BR-3 cell growth inhibitors, pilot screen, 24 h, human (AID 572;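 active = viability at or below 10% of carrier control in both of two separate runs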;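 note: compound exposure lasted between 18 and 24 h rather than exactly 24 h; 100% = carrier-treated control wells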). To be noted: SK-BR-3 viability, CellTiter-Glo luminescence, at 10 µM, stronger effect = lower value.
Assay [4] in a line: HUVEC growth inhibition – cell-based, human, primary screen (AID 575;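 active = viability at or below 30% in both replicate assays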;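 note: 100% = median of untreated cell wells with 0.1% DMSO on each plate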). The conditions noted are these: HUVEC proliferation, CellTiter-Glo luminescence, 72 h; at 10 µM; stronger effect = lower value. In short, it runs like this:
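System: primary human umbilical vein endothelial cells; Quantity: 1250 endothelial cells in each well; Buffer or medium: supplemented EBM, 2% fetal bovine serum; Doses: one dose, 10 µM final, 0.1% DMSO; Incubation: 72 h compound incubation; Technique: ATP-based CellTiter-Glo luminescent read; Evaluation: percent of median DMSO-control luminescence; Controls: vehicle and MePR control wells.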

Assay [5] is described as follows: growth inhibitors of H69AR lung tumor, primary screen, human, duplicate replicates (AID 580;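 active = viability at or under a set limit in both replicates, limit being median viability minus 3 SD, cut at about 48% in these data, passing the limit was not always enough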;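 note: 100% = mean luminescence of untreated wells and 0% = no signal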). The conditions noted are these: H69AR lung tumor cells viability, ATP luminescence, 72 h; at 10 µM; stronger effect = lower value.
Assay [6] can be described thus: reversal of MRP1-mediated doxorubicin resistance, pilot screen, H69AR cells, doxorubicin co-treatment (AID 601). The conditions noted are these: CellTiter-Glo, 72 h, at 10 µM; for differential viability (reversal): stronger effect = higher value.
Assay [7] is described as follows: 384-well plate pilot, post-Golgi transport modulator project, inhibition of yeast transport mutant growth (AID 636; in the data active = inhibition above about 31%). The conditions noted are these: absorbance 615 nm, about 18 h, stronger effect = higher value.
The nature of assay [8]: growth suppression of yeast trafficking mutant, preliminary HTS, modulators of trafficking downstream of Golgi apparatus project, 1536-format plate, OD 615 nm (AID 637; in the data active = inhibition above about 30%). The conditions noted are these: yeast transport mutant growth, absorbance 615 nm, 18 h; stronger effect = higher value.
The mark [9] stands for this setting: H69AR cells + 2 uM doxorubicin, measured here: viability with 2 uM doxorubicin, stronger effect = lower value.
The mark [10] stands for this setting: H69AR cells, compound alone cytotoxicity.

Chain of Receptor tyrosine-protein kinase erbB-2 (Homo sapiens) (P04626 whole entry, looked up): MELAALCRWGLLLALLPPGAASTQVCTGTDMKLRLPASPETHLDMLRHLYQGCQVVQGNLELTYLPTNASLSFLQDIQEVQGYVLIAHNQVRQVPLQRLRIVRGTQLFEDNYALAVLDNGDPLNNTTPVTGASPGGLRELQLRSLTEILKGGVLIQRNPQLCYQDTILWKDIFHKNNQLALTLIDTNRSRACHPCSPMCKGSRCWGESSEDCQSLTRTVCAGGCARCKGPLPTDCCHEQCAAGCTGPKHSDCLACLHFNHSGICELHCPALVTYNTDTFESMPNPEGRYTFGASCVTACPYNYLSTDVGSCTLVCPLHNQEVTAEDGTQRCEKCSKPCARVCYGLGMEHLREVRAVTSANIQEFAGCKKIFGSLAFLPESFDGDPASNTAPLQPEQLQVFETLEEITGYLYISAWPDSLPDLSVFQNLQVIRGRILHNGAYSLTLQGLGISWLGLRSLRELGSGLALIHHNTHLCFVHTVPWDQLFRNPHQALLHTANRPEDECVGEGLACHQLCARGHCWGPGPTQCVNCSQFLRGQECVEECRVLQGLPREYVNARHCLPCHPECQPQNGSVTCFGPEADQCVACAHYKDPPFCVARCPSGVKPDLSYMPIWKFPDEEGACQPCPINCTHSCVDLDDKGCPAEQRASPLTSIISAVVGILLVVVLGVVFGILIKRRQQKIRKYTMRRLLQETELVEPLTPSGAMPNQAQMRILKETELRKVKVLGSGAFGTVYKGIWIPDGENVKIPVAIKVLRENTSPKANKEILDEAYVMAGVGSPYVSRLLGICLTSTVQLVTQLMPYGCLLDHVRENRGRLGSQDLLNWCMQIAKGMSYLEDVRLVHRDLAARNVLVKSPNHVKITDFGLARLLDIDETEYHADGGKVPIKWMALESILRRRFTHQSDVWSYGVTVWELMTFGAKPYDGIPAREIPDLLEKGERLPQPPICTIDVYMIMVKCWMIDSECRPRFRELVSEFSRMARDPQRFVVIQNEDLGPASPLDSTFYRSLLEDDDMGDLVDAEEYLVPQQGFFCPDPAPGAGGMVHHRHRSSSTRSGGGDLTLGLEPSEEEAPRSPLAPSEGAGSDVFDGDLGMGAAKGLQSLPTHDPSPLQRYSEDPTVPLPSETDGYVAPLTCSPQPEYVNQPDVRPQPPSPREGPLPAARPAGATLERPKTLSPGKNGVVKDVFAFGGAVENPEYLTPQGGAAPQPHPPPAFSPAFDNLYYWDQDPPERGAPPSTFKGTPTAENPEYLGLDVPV

Turning to `Cn1c(Cl)nc2ccccc21`, the viability in assay [1] was 115%; in assay [3], 115% (inactive); in assay [4], 90.7% (inactive); in assay [5], 94.8% (inactive); in assay [6] (setting [9]), 100%; in assay [6] (setting [10]), 94.8%. Besides, the Her2 level in assay [2] is 96% (inactive). Moreover, in assay [6] (H69AR cells + 2 uM doxorubicin), the differential viability (reversal) is -5.28% (inactive). Moreover, the inhibition is -0.53% (inactive) in assay [7] and 0.97% (inactive) in assay [8].

Consider `OCc1nc(CO)n(Cc2ccccc2)n1`, for which the viability in assay [1] was 85.5%; in assay [3], 85.5% (inactive); in assay [4], 88.7% (inactive); in assay [5], 102% (inactive); in assay [6] (setting [9]) it was 108%; in assay [6] (setting [10]) it was 102%. Further, the Her2 level in assay [2] was 84% (inactive). Moreover, the differential viability (reversal) in assay [6] (H69AR cells + 2 uM doxorubicin) is -5.83% (inactive). In addition, the inhibition was -1.05% (inactive) in assay [7] and -0.48% (inactive) in assay [8].

On to `C=CCn1c(C)cc(C(=O)CSc2nc3ccccc3c(=O)[nH]2)c1C`, for which the viability in assay [1] is 90.5%; in assay [3], 90.5% (inactive); in assay [4], 61.5% (inactive); in assay [5], 77.8% (inactive); in assay [6] (setting [9]), 81.8%; in assay [6] (setting [10]), 77.8%. The Her2 level in assay [2] was 92.5% (inactive). Besides, the differential viability (reversal) in assay [6] (H69AR cells + 2 uM doxorubicin) is -4.06% (inactive). Further, the inhibition is 54.1% (active) in assay [7] and 37.6% (active) in assay [8].

Regarding `CCCCNc1cc(C)oc(=O)c1C(C)=O`, the viability in assay [1] is 94.5%; in assay [3], 94.5% (inactive); in assay [4] it was 105% (inactive); in assay [5] it was 97.9% (inactive); in assay [6] (setting [9]), 90.9%; in assay [6] (setting [10]), 97.9%. Further, the Her2 level in assay [2] was 107% (inactive). Moreover, in assay [6] (H69AR cells + 2 uM doxorubicin), the differential viability (reversal) was 7% (inactive). Besides, the inhibition was -4.86% (inactive) in assay [7] and 3.28% (inactive) in assay [8].

Regarding `COc1ccc(C(=O)N(CCCO)Cc2cc3c(C)ccc(C)c3[nH]c2=O)cc1OC`, the viability in assay [1] was 90.5%; in assay [3], 90.5% (inactive); in assay [4], 113% (inactive); in assay [5], 95.1% (inactive); in assay [6] (setting [9]) it was 82.9%; in assay [6] (setting [10]) it was 95.1%. In addition, the Her2 level in assay [2] was 95% (inactive). Besides, in assay [6] (H69AR cells + 2 uM doxorubicin), the differential viability (reversal) was 12.2% (inactive). The inhibition in assay [7] is -5.06% (inactive); in assay [8], 2.46% (inactive).

Regarding `CCOC(=O)C1CCCN(C(=O)c2cc(=O)c3ccccc3o2)C1` (stereo not given), the viability was 94.5% in assay [1]; 94.5% (inactive) in assay [3]; 95.2% (inactive) in assay [4]; 97.3% (inactive) in assay [5]; 102% in assay [6] (setting [9]); 97.3% in assay [6] (setting [10]). In assay [2], the Her2 level is 87% (inactive). Moreover, in assay [6] (H69AR cells + 2 uM doxorubicin), the differential viability (reversal) is -4.92% (inactive). Also, the inhibition is -2.89% (inactive) in assay [7] and -0.95% (inactive) in assay [8].

With `O=C(Nc1ccc(CN2CCOCC2)cc1)c1cc2ccccc2oc1=O`, the viability was 99.5% in assay [1]; 99.5% (inactive) in assay [3]; 92.2% (inactive) in assay [4]; 82.6% (inactive) in assay [5]; 80.6% in assay [6] (setting [9]); 82.6% in assay [6] (setting [10]). For the same compound, the Her2 level in assay [2] is 88% (inactive). Further, the differential viability (reversal) in assay [6] (H69AR cells + 2 uM doxorubicin) was 2.02% (inactive). Also, the inhibition in assay [7] is -2.37% (inactive); in assay [8] it was 3.39% (inactive).

Consider `Cc1ccc(CN2C(=O)CCC2C(=O)NCC2CCCO2)cc1` (stereo not given), for which the viability is 90% in assay [1]; 90% (inactive) in assay [3]; 82.8% (inactive) in assay [4]; 103% (inactive) in assay [5]; 97.3% in assay [6] (setting [9]); 103% in assay [6] (setting [10]). In assay [2], the Her2 level was 81% (inactive). In assay [6] (H69AR cells + 2 uM doxorubicin), the differential viability (reversal) is 5.64% (inactive). For the same compound, the inhibition was -1.45% (inactive) in assay [7] and 3.55% (inactive) in assay [8].

Take `Cc1cc(=O)oc2cc(OCC(=O)OCc3nnc(-c4ccccc4)o3)ccc12`: the viability is 106% in assay [1]; 106% (inactive) in assay [3]; 84.1% (inactive) in assay [4]; 94.9% (inactive) in assay [5]; 91.9% in assay [6] (setting [9]); 94.9% in assay [6] (setting [10]). In addition, the Her2 level in assay [2] was 92.5% (inactive). For the same compound, the differential viability (reversal) in assay [6] (H69AR cells + 2 uM doxorubicin) was 3.04% (inactive). Also, the inhibition in assay [7] was -6.18% (inactive); in assay [8] it was -0.16% (inactive).

As for `CC(C)Cn1c(=O)c(C(=O)Nc2ccccc2S(N)(=O)=O)c(O)c2ccccc21`, the viability in assay [1] was 118%; in assay [3], 118% (inactive); in assay [4], 62.9% (inactive); in assay [5] it was 16.1% (active); in assay [6] (setting [9]) it was 27.5%; in assay [6] (setting [10]), 16.1%. In assay [2], the Her2 level was 91.5% (inactive). In addition, the differential viability (reversal) in assay [6] (H69AR cells + 2 uM doxorubicin) was -11.4% (inactive). For the same compound, the inhibition in assay [7] is 10.3% (inactive); in assay [8] it was 8.67% (inactive).

Turning to `C=CCn1c(SCc2ccc(C#N)cc2)nnc1-c1cccc(Cl)c1`, the viability in assay [1] is 95.5%; in assay [3], 95.5% (inactive); in assay [4], 102% (inactive); in assay [5], 80.2% (inactive); in assay [6] (setting [9]), 84%; in assay [6] (setting [10]) it was 80.2%. Also, the Her2 level in assay [2] is 86% (inactive). Moreover, the differential viability (reversal) in assay [6] (H69AR cells + 2 uM doxorubicin) is -3.84% (inactive). Also, the figures for the inhibition in assay [7] and in assay [8] were -2.21% (inactive) and -0.17% (inactive), respectively.

Consider `O=c1[nH]c(N2CCc3ccccc32)nc2c1CCCC2`, for which the viability in assay [1] is 125%; in assay [3] it was 125% (inactive); in assay [4] it was 101% (inactive); in assay [5] it was 104% (inactive); in assay [6] (setting [9]), 81.8%; in assay [6] (setting [10]), 104%. In assay [2], the Her2 level is 104% (inactive). For the same compound, the differential viability (reversal) in assay [6] (H69AR cells + 2 uM doxorubicin) was 21.9% (inactive). The inhibition in assay [7] is -1.87% (inactive); in assay [8] it was -1.45% (inactive).

As for `Cc1ccc(Cl)cc1NC(=O)CSc1nnc(C)n1-c1ccccc1`, the viability in assay [1] is 90%; in assay [3], 90% (inactive); in assay [4] it was 91% (inactive); in assay [5] it was 86.6% (inactive); in assay [6] (setting [9]) it was 80.6%; in assay [6] (setting [10]) it was 86.6%. Also, the Her2 level in assay [2] is 79% (inactive). Moreover, in assay [6] (H69AR cells + 2 uM doxorubicin), the differential viability (reversal) was 6.06% (inactive). Further, the inhibition was -2.63% (inactive) in assay [7] and 0.65% (inactive) in assay [8].

In the case of `CCOC(=O)c1cc(C)sc1N1C(=O)C2C3C=CC(C3)C2C1=O` (stereo not given), the viability in assay [1] was 132%; in assay [3], 132% (inactive); in assay [4], 109% (inactive); in assay [5], 98.7% (inactive); in assay [6] (setting [9]) it was 92.8%; in assay [6] (setting [10]) it was 98.7%. In addition, in assay [2], the Her2 level is 94.5% (inactive). Further, the differential viability (reversal) in assay [6] (H69AR cells + 2 uM doxorubicin) was 5.84% (inactive). Also, the figures for the inhibition in assay [7] and in assay [8] were -7.67% (inactive) and -0.95% (inactive), respectively.
